In brackets after ≈: the same amount, converted by molar mass. Activity calls are given as the source filed them. The rule behind the calls is not given here.
Experiments:
HCT-116 [1] = assay: Antitumor activity against human HCT116 cells xenografted in BALB/c mouse assessed as reduction in tumor growth at 5 mg/kg, iv administered every 3 days for 24 days measured at 3 days interval during compound dosing; type: functional, organism-based
HCT-116 [2] = assay: Antitumor activity against human HCT116 cells xenografted in BALB/c mouse assessed as survival rate at 1 mg/kg, iv administered every 3 days for 60 days relative to control; type: functional; details: HCT-116, iv
[3] = target: Serine/threonine-protein kinase PLK3 (Homo sapiens, UniProt Q9H4B4); assay: Binding affinity to wild-type human partial length PLK3 (A42 to L334 residues) expressed in mammalian expression system measured after 1 hr by kinomescan method
Serine/threonine-protein kinase PLK3, sequence (Q9H4B4 whole entry, the tested form may be a part): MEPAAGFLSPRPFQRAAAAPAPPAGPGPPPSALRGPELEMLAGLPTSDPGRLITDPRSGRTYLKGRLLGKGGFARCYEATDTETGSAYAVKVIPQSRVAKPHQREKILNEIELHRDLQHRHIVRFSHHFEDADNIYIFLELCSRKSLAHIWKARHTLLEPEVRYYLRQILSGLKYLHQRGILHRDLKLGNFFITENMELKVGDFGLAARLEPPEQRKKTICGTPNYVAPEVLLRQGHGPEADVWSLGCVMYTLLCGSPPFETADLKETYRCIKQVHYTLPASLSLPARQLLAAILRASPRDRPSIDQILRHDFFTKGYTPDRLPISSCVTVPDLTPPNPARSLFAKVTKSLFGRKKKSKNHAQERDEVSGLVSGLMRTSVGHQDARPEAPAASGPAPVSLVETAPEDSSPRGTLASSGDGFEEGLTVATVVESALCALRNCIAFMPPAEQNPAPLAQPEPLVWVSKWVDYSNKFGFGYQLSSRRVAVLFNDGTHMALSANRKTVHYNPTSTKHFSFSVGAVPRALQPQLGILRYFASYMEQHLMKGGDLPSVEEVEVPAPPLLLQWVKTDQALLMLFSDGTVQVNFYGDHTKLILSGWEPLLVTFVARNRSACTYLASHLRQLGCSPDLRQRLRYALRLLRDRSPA
Outline: (§1)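 KINOMEscan competition binding assay. A 321-kinase panel was first screened at 10 μM compound, and binding affinities were then determined for Aurora and PLK family members.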

Calu-6 = assay: Antiproliferative activity against human Calu6 cells measured after 48 hrs by MTT assay; type: functional, cell-based; details: Calu-6, 48 h
Outline: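 Cells were exposed to a range of compound concentrations for 48 h. MTT reagent was then added and absorbance read at 490 nm. Viability was normalized to vehicle control set as 100%, from n = 3 independent experiments, and IC50 was taken from the dose–response curves.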

HCT-116 [4] = assay: Cell cycle arrest in human HCT116 cells assessed as accumulation at G2/M phase at 5 uM measured after 24 to 48 hrs by propidium iodide staining-based flow cytometry (reference value: 3.37%); type: functional
Aurora kinase C = target: T1, Aurora kinase C (Homo sapiens, UniProt Q9UQB9); assay: Binding affinity to wild-type human full length AURKC (M1 to S275 residues) expressed in bacterial expression system measured after 1 hr by Kinomescan method; outline: as §1
T1 sequence (Q9UQB9 whole entry): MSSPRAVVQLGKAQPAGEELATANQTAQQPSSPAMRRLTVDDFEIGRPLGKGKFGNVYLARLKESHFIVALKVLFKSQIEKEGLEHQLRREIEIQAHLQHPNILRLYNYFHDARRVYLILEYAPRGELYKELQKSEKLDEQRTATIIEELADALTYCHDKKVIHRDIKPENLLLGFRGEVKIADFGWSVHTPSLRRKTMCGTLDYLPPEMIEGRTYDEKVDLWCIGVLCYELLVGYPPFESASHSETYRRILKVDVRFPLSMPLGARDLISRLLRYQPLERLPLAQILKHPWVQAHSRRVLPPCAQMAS

[5] = Solubility of the compound in water; type: physicochemical
Outline: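 Solubility of the compound measured at 25±0.2°C, separately in water and in DMSO; reported in µg/mL.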

HCT-116 [6] = assay: Antitumor activity against human HCT116 cells xenografted in BALB/c mouse assessed as mean survival days at 10 mg/kg, iv administered every 3 days for 60 days (reference value: 25 day); type: functional
HCT-116 [7] = assay: Induction of apoptosis in human HCT116 cells measured after 48 hrs by Annexin V-FITC/propidium iodide staining-based flow cytometry; type: functional, cell-based
HCT-116 [8] = assay: Induction of apoptosis in human HCT116 cells assessed as apoptotic cell population at 1 uM measured after 48 hrs by Annexin V-FITC/propidium iodide staining-based flow cytometry (reference value: 5.9%); type: functional
[9] = Cmax in Sprague-Dawley rat at 50 mg/kg, po administered via gastric gavage by LC-MS/MS analysis; type: ADME, organism-based; design: dose 50 mg/kg, route oral; details: in vivo
HCT-116 [10] = assay: Cell cycle arrest in human HCT116 cells assessed as increase in accumulation at G2/M phase measured after 24 to 48 hrs by propidium iodide staining-based flow cytometry; type: functional
[11] = target: T2, Phosphatidylinositol 4,5-bisphosphate 3-kinase catalytic subunit delta isoform (Homo sapiens, UniProt O00329); assay: Binding affinity to wild-type human partial length PIK3CD (R108 to Q1044 residues) expressed in mammalian expression system measured after 1 hr by kinomescan method; details: pooled result: one value given for 15 cell lines, strains, targets or settings
T2 sequence (O00329 whole entry): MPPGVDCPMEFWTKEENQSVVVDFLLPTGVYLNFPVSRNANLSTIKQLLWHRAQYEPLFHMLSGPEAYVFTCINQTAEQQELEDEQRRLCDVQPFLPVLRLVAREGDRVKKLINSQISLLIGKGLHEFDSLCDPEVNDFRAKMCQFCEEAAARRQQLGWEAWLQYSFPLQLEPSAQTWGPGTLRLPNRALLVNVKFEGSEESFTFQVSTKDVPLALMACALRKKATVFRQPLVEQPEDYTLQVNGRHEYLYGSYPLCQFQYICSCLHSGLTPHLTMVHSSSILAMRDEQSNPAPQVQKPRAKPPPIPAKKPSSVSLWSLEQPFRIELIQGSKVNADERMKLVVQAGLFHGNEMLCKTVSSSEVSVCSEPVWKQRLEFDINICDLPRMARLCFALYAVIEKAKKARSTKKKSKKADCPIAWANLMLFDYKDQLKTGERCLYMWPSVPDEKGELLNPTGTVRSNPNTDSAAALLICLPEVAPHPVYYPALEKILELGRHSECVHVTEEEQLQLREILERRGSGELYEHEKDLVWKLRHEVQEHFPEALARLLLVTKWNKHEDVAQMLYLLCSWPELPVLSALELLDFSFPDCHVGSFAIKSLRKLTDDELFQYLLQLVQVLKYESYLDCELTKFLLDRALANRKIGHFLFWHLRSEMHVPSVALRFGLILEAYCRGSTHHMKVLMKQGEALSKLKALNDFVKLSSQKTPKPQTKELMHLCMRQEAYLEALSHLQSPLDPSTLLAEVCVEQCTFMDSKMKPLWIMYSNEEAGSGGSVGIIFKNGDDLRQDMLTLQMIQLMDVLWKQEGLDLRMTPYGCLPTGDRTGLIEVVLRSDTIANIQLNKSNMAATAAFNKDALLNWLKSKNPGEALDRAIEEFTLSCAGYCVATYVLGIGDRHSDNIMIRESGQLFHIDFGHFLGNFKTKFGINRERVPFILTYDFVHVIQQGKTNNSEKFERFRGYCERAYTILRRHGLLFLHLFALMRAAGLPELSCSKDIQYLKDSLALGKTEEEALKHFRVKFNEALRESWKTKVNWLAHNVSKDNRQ

HCT-116 [12] = assay: Antitumor activity against human HCT116 cells xenografted in BALB/c mouse assessed as reduction in tumor size at 10 mg/kg, iv administered every 3 days for 24 days measured at 3 days interval during compound dosing relative to control; type: functional; design: scale not given: the % may be the effect or the level left
HCT-116 [13] = assay: Antitumor activity against human HCT116 cells xenografted in BALB/c mouse assessed as mean survival days at 1 mg/kg, iv administered every 3 days for 60 days (reference value: 25 day); type: functional
[14] = Toxicity in BALB/c mouse xenografted with human HCT116 cells assessed as change in body weight at 1 to 5 mg/kg, iv administered every 3 days for 24 days measured post-last dose; type: organism-based; details: in vivo

Question: Which results are given for O=C(Nc1ccc2cc(C(=O)Nc3nccs3)ccc2c1)c1ccc(Cl)c(Cl)c1?
Answer: Activity (HCT-116 [1]): Active; survival at 1 mg/kg (HCT-116 [2]): > 25%; Kd [3]: 0.456 µM; IC50 (Calu-6): 5.3 µM; Activity (HCT-116 [4]): 10.06%; Kd (Aurora kinase C): 0.289 µM; solubility [5]: 9.6 µg/mL (≈ 21.7 µM); MSD (HCT-116 [6]): >20 days; Activity (HCT-116 [7]): Dose-dependent effect; Activity (HCT-116 [8]): 41.1%; Cmax [9]: 25100 ng/mL; Activity (HCT-116 [10]): Dose-dependent effect; Kd [11]: 7.11 µM; Activity (HCT-116 [12]): 75%; MSD (HCT-116 [13]): 37.5 days; Activity [14]: Non-Toxic

Source: ChEMBL document CHEMBL4373706, “Discovery of Inhibitors of Aurora/PLK Targets as Anticancer Agents” (J Med Chem, 2019)
